Test [1] is filed under the species Homo sapiens. The test can be described thus: Selectivity ratio of Kinact/Ki for recombinant human PAD2 expressed in Escherichia coli BL21(DE3)pLysS cells to Kinact/Ki for recombinant full length N-terminal GST-tagged human PAD4 expressed in Escherichia coli Rosetta cells. An outline of the steps: (§1)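 Enzyme at 2.0 μM (PAD1, PAD2, PAD4) or 5.0 μM (PAD3) incubated at 37 °C with various inhibitor concentrations in 50 mM HEPES, 10 mM CaCl₂, 2 mM DTT, pH 7.6. Timed aliquots moved into substrate mix: 10 mM BAEE, or 10 mM BAA for PAD3. […] Selectivity ratios taken from these values.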

Test [2] is filed under the species Homo sapiens. Nature of the test: Selectivity ratio of Kinact/Ki for recombinant His6-tagged PAD3 (unknown origin) to Kinact/Ki for recombinant full length N-terminal GST-tagged human PAD4 expressed in Escherichia coli Rosetta cells. An outline of the steps:
as §1

For test [3], the species on record is Homo sapiens. Nature of the test: Selectivity ratio of Kinact/Ki for recombinant His6-tagged PAD1 (unknown origin) to Kinact/Ki for recombinant full length N-terminal GST-tagged human PAD4 expressed in Escherichia coli Rosetta cells. An outline of the steps: as §1
The species named for test [4] is Homo sapiens. Nature of the test: Selectivity ratio of Kinact/Ki for recombinant His6-tagged PAD1 (unknown origin) to Kinact/Ki for recombinant His6-tagged PAD3 (unknown origin). An outline of the steps:
as §1

For test [5], the species on record is Homo sapiens. Nature of the test: Selectivity ratio of Kinact/Ki for recombinant full length N-terminal GST-tagged human PAD4 expressed in Escherichia coli Rosetta to Kinact/Ki for recombinant His6-tagged PAD3 (unknown origin). A digest of the protocol: as §1
The species entered for test [6] is Homo sapiens. Nature of the test: Selectivity ratio of Kinact/Ki for recombinant human PAD2 expressed in Escherichia coli BL21(DE3)pLysS to Kinact/Ki for recombinant His6-tagged PAD3 (unknown origin). A digest of the protocol: as §1

Structures are written as SMILES.

Regarding `CCOc1cccc2c1nc([C@H](CCCNC(=N)CCl)NC(=O)c1cccc3c1C(=O)NC3)n2C`, the Selectivity ratio in test [1] turned out to be 30; in test [2] it was 2.7; in test [3], 24.

As to `CCN1Cc2cccc(C(=O)N[C@@H](CCCNC(=N)CCl)c3nc4ccccc4n3C(C)C)c2C1=O`, the Selectivity ratio in test [1] worked out at 6.8; in test [2] it was 2; in test [3] it was 11.

For `COc1cccc2[nH]c([C@H](CCCNC(=N)CCl)NC(=O)c3cccc4c3C(=O)NC4)nc12`, the Selectivity ratio in test [1] came out at 11; in test [2], 6.9; in test [3], 30.

As to `CCn1c([C@H](CCCNC(=N)CCl)NC(=O)c2ccccc2C(=O)O)nc2ccccc21`, the Selectivity ratio was 4.3 in test [4], 1.2 in test [5] and 1.6 in test [6].

As to `Cn1c([C@H](CCCNC(=N)CF)NC(=O)c2ccccc2C(=O)O)nc2ccccc21`, the Selectivity ratio was determined as 15 in test [1], 1.3 in test [2] and 40 in test [3].

`COc1cccc2c1nc([C@H](CCCNC(=N)CCl)NC(=O)c1cccc3c1C(=O)NC3)n2C`: the Selectivity ratio turned out to be 3.9 in test [4], 1.3 in test [5] and 3.9 in test [6].

As for `CCN1Cc2cccc(C(=O)N[C@@H](CCCNC(=N)CF)c3nc4cc(OC)ccc4n3C)c2C1=O`, the Selectivity ratio in test [4] is 47; in test [5], 3.8; in test [6], 125.

As to `Cn1c([C@H](CCCNC(=N)CF)NC(=O)c2cccc3c2C(=O)NC3)nc2ccccc21`, the Selectivity ratio was determined as 25 in test [4], 1 in test [5] and 8.9 in test [6].

Turning to `CC(C)n1c([C@H](CCCNC(=N)CCl)NC(=O)c2ccccc2C(=O)O)nc2ccccc21`, the figures for the Selectivity ratio in test [1], in test [2] and in test [3] were 38, 3.8 and 68, respectively.

In the case of `N=C(CF)NCCC[C@H](NC(=O)c1cccc2c1C(=O)NC2)c1nc2ccccc2[nH]1`, the Selectivity ratio in test [4] is 24; in test [5] it was 10; in test [6], 3.3.

On to `Cn1c([C@H](CCCNC(=N)CCl)NC(=O)c2ccccc2C(=O)O)nc2ccccc21`, for which the Selectivity ratio in test [4] came out at 4.3; in test [5], 1; in test [6], 1.9.

For the compound `CCn1c([C@H](CCCNC(=N)CF)NC(=O)c2ccccc2C(=O)O)nc2ccccc21`, the Selectivity ratio in test [1] was 31; in test [2] it was 1.7; in test [6], 18; in test [3], 39.

`COc1cccc2[nH]c([C@H](CCCNC(=N)CF)NC(=O)c3cccc4c3C(=O)NC4)nc12`: the Selectivity ratio in test [1] worked out at 8; in test [2], 3.8; in test [3], 42.

As for `CCN1Cc2cccc(C(=O)N[C@@H](CCCNC(=N)CCl)c3nc4ccccc4[nH]3)c2C1=O`, the Selectivity ratio is 4.3 in test [4], 1.4 in test [5] and 1.5 in test [6].

For the compound `N=C(CCl)NCCC[C@H](NC(=O)c1cccc2c1C(=O)NC2)c1nc2ccccc2[nH]1`, the Selectivity ratio stood at 6.5 in test [4], 2.1 in test [5] and 2.3 in test [6].

Turning to `COc1ccc2c(c1)nc([C@H](CCCNC(=N)CCl)NC(=O)c1cccc3c1C(=O)NC3)n2C`, the Selectivity ratio in test [1] was 10; in test [2], 2.4; in test [3], 25.

As to `CCn1c([C@H](CCCNC(=N)CCl)NC(=O)c2cccc3c2C(=O)NC3)nc2ccccc21`, the results for the Selectivity ratio in test [1], in test [2] and in test [3] were 4.8, 1.8 and 10, respectively.

With `COc1cccc2c1nc([C@H](CCCNC(=N)CCl)NC(=O)c1cccc3c1C(=O)N(C1CC1)C3)n2C`, the results for the Selectivity ratio in test [1], in test [2] and in test [3] were 6.7, 1.1 and 4.7, respectively.

On to `CCN1Cc2cccc(C(=O)N[C@@H](CCCNC(=N)CF)c3nc4c(OC)cccc4[nH]3)c2C1=O`, for which the values for the Selectivity ratio in test [1], in test [2] and in test [3] were 32, 12 and 107, respectively.

As to `CCN1Cc2cccc(C(=O)N[C@@H](CCCNC(=N)CCl)c3nc4c(OC)cccc4n3C)c2C1=O`, the Selectivity ratio worked out at 3.9 in test [4], 1.3 in test [5] and 5 in test [6].

For `CCOc1cccc2c1nc([C@H](CCCNC(=N)CCl)NC(=O)c1cccc3c1C(=O)N(CC)C3)n2C`, the Selectivity ratio in test [1] was found to be 43; in test [2], 5.5; in test [3], 12.

Regarding `CCN1Cc2cccc(C(=O)N[C@@H](CCCNC(=N)CF)c3nc4ccccc4n3C)c2C1=O`, the Selectivity ratio in test [1] was determined as 11; in test [2], 1.9; in test [3] it was 6.1.

Regarding `CC(C)n1c([C@H](CCCNC(=N)CF)NC(=O)c2ccccc2C(=O)O)nc2ccccc21`, the Selectivity ratio stood at 54 in test [1], 4.4 in test [2] and 49 in test [3].

As to `CC(C)n1c([C@H](CCCNC(=N)CF)NC(=O)c2cccc3c2C(=O)NC3)nc2ccccc21`, the Selectivity ratio in test [4] is 12; in test [5], 2.4; in test [6] it was 20.

Consider `CCN1Cc2cccc(C(=O)N[C@@H](CCCNC(=N)CF)c3nc4c(OC)cccc4n3CC)c2C1=O`, for which the Selectivity ratio in test [1] is 40; in test [2], 2; in test [3] it was 28.

Take `CCn1c([C@H](CCCNC(=N)CF)NC(=O)c2cccc3c2C(=O)NC3)nc2cc(OC)ccc21`: the Selectivity ratio in test [1] stood at 50; in test [2], 2.5; in test [3], 24.

As for `CCOc1cccc2c1nc([C@H](CCCNC(=N)CF)NC(=O)c1cccc3c1C(=O)N(CC)C3)n2C`, the Selectivity ratio turned out to be 26 in test [1], 1 in test [2] and 8.9 in test [3].

Regarding `COc1cccc2c1nc([C@H](CCCNC(=N)CCl)NC(=O)c1cccc3c1C(=O)N(C(C)C)C3)n2C`, the Selectivity ratio amounted to 4.1 in test [1], 1.2 in test [2] and 3.5 in test [3].

Consider `CCN1Cc2cccc(C(=O)N[C@@H](CCCNC(=N)CCl)c3nc4c(OC)cccc4[nH]3)c2C1=O`, for which the values for the Selectivity ratio in test [1], in test [2] and in test [3] were 2.3, 1 and 5, respectively.

In the case of `CCN1Cc2cccc(C(=O)N[C@@H](CCCNC(=N)CF)c3nc4ccccc4n3C(C)C)c2C1=O`, the results for the Selectivity ratio in test [1], in test [2] and in test [3] were 22, 3.4 and 10, respectively.

Turning to `CCn1c([C@H](CCCNC(=N)CCl)NC(=O)c2cccc3c2C(=O)NC3)nc2cc(OC)ccc21`, the Selectivity ratio in test [1] came out at 16; in test [2] it was 4.4; in test [3], 21.

`CCN1Cc2cccc(C(=O)N[C@@H](CCCNC(=N)CCl)c3nc4cc(OC)ccc4[nH]3)c2C1=O`: the Selectivity ratio is 9.1 in test [1], 4.1 in test [2] and 7.8 in test [3].

As to `CCN1Cc2cccc(C(=O)N[C@@H](CCCNC(=N)CCl)c3nc4c(OC)cccc4n3CC)c2C1=O`, the figures for the Selectivity ratio in test [1], in test [2] and in test [3] were 27, 3.4 and 31, respectively.

In the case of `CC(C)n1c([C@H](CCCNC(=N)CCl)NC(=O)c2cccc3c2C(=O)NC3)nc2ccccc21`, the values for the Selectivity ratio in test [1], in test [2] and in test [3] were 8, 3.2 and 27, respectively.

Take `COc1cccc2c1nc([C@H](CCCNC(=N)CCl)NC(=O)c1cccc3c1C(=O)N(C)C3)n2C`: the Selectivity ratio amounted to 11 in test [1], 2.2 in test [2] and 6.8 in test [3].

In the case of `CCN1Cc2cccc(C(=O)N[C@@H](CCCNC(=N)CCl)c3nc4cc(OC)ccc4n3CC)c2C1=O`, the values for the Selectivity ratio in test [1], in test [2] and in test [3] were 27, 8.4 and 21, respectively.

Turning to `CCn1c([C@H](CCCNC(=N)CCl)NC(=O)c2cccc3c2C(=O)NC3)nc2c(OC)cccc21`, the values for the Selectivity ratio in test [1], in test [2] and in test [3] were 19, 2.9 and 50, respectively.

As to `CCN1Cc2cccc(C(=O)N[C@@H](CCCNC(=N)CF)c3nc4cc(OC)ccc4n3CC)c2C1=O`, the Selectivity ratio in test [1] worked out at 70; in test [2], 2.7; in test [3], 28.

As for `Cn1c([C@H](CCCNC(=N)CCl)NC(=O)c2cccc3c2C(=O)NC3)nc2ccccc21`, the Selectivity ratio in test [1] was 3.1; in test [2] it was 2; in test [3], 61.

On to `CCN1Cc2cccc(C(=O)N[C@@H](CCCNC(=N)CCl)c3nc4cc(OC)ccc4n3C)c2C1=O`, for which the figures for the Selectivity ratio in test [1], in test [2] and in test [3] were 32, 9.3 and 37, respectively.

In the case of `CCN1Cc2cccc(C(=O)N[C@@H](CCCNC(=N)CF)c3nc4cc(OC)ccc4[nH]3)c2C1=O`, the Selectivity ratio in test [1] was 6.3; in test [2] it was 3.6; in test [3], 4.4.

For the compound `CCN1Cc2cccc(C(=O)N[C@@H](CCCNC(=N)CCl)c3nc4ccccc4n3CC)c2C1=O`, the Selectivity ratio in test [1] was 14; in test [2], 2.1; in test [3], 18.

For the origin of these results see ChEMBL document CHEMBL4177546, “Development of a Selective Inhibitor of Protein Arginine Deiminase 2” (J Med Chem, 2017).
